Legend:
[1] = Drug metabolism in sandwich-cultured human hepatocytes assessed as (3Z,3'Z)-6,6'-(furan-2,5-diyl)bis(N'-hydroxynicotinimidamide) at 10 uM after 4 hrs of incubation by HPLC-MS/MS analysis; assay type: ADME, cell-based, Hepatocyte
How it was run: (§1)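 Sandwich-cultured hepatocytes were used on day 5 (human) or day 4 (rat) and rinsed with warm phenol-red-free DMEM. They were then exposed to 10 µM DB868 (0.1–0.2% DMSO) at 37°C. Medium and methanol/water cell lysates were collected at 0.5, 2, 4 and 24 h. Analytes were quantified by HPLC/MS/MS with deuterated internal standards; protein by Bradford. Replicates: 6 (human) or 4 (rat).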

[2] = system: Liver microsome; assay: Drug metabolism in human liver microsomes assessed as (Z)-N'-hydroxy-6-(5-(5-((Z)-N'-methoxycarbamimidoyl)pyridin-2-yl)furan-2-yl nicotinimidamide formation measured by HPLC-MS/MS analysis; assay type: ADME
How it was run: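 M1 formation kinetics: HLM or RLM (0.5 mg/mL) in phosphate pH 7.4 with MgCl2, DB868 0.1–100 µM, started with 2 mM NADPH. Run 5 min (HLM) or 10 min (RLM) under initial-rate conditions (<20% consumption) in triplicate. Quantified by HPLC/MS/MS with d6-DB868 internal standard. Fitted to a one-enzyme (HLM) or two-enzyme (RLM) Michaelis–Menten model; Clint = Vmax/Km.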

[3] = system: Trypanosoma brucei rhodesiense; assay: Antitrypanosomal activity against Trypanosoma brucei rhodesiense STIB900 infected po dosed mouse model; assay type: functional
[4] = Drug metabolism in sandwich-cultured human hepatocytes assessed as DB829 at 10 uM after 24 hrs of incubation by HPLC-MS/MS analysis; assay type: ADME, cell-based, Hepatocyte; how it was run: as §1
[5] = Biotransformation in sandwich-cultured rat hepatocytes assessed as depletion of compound at 10 uM after 4 hrs of incubation by HPLC-MS/MS analysis; assay type: ADME, cell-based, Hepatocyte; settings: read-out: Drug metabolism; how it was run: as §1
[6] = biological target: T1, Cytochrome P450 4F2 (Homo sapiens, UniProt P78329); assay: Prodrug conversion assessed as human recombinant CYP4F2-mediated (Z)-N'-hydroxy-6-(5-(5-((Z)-N'-methoxycarbamimidoyl)pyridin-2-yl)furan-2-yl) nicotinimidamide formation at 5 uM after 180 mins incubation by HPLC-UV chromatogram; assay type: ADME; settings: recombinant enzyme, 15 min, in the assay text read “15 mins” for “180 mins”
T1 sequence (P78329 whole entry): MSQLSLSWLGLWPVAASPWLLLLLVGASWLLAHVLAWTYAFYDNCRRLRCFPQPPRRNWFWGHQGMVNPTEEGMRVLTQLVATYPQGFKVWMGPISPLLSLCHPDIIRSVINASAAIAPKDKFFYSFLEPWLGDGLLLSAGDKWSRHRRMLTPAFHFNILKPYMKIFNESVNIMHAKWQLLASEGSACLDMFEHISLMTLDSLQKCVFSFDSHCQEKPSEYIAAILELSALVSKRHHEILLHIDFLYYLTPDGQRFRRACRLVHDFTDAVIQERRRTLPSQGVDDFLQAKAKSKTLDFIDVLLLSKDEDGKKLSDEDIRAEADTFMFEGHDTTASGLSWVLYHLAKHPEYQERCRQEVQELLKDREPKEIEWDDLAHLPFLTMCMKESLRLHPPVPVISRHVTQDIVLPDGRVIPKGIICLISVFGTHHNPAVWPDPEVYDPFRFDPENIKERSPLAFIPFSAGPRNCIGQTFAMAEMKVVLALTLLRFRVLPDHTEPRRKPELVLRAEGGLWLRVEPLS
How it was run: (§2)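 Insect-cell-expressed human or rat P450 (with NADPH-P450 reductase, some also with cytochrome b5) at 0.1 pmol/µL in 100 mM potassium phosphate pH 7.4 with 10 mM MgCl2. DB868 (for M1) or M1 (for M2) was added at 5 µM (0.5% DMSO) and started with 2 mM NADPH. Stopped after 15 min with ice-cold acetonitrile, then HPLC-UV. Duplicate incubations.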

[7] = Drug metabolism in sandwich-cultured human hepatocytes assessed as fold increase in DB829 at 10 uM after 2 hrs of incubation by HPLC-MS/MS analysis; assay type: ADME, cell-based, Hepatocyte; how it was run: as §1
[8] = system: Liver microsome; assay: Prodrug conversion in human liver microsomes assessed as elution time at 10 uM after 180 mins incubation by HPLC-UV chromatography; assay type: ADME; settings: 3 h
How it was run: (§3)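 HLM or RLM (0.5 mg/mL) were incubated in triplicate in 100 mM phosphate pH 7.4 with 10 mM MgCl2 and an NADPH-regenerating system (1 mM NADP+, glucose 6-phosphate, G6PDH). DB868 was 10 µM. Sampled up to 180 min. Prodrug and metabolites were measured by HPLC-UV at 359 nm and expressed relative to initial prodrug; DB829 LLOQ 50 nM.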

[9] = biological target: T2, Cytochrome P450 1A2 (Rattus norvegicus, UniProt P04799); assay: Prodrug conversion assessed as rat recombinant CYP1A2-mediated (Z)-N'-hydroxy-6-(5-(5-((Z)-N'-methoxycarbamimidoyl)pyridin-2-yl)furan-2-yl) nicotinimidamide formation at 5 uM after 180 mins incubation by HPLC-UV chromatogram; assay type: ADME; settings: recombinant enzyme, 15 min, in the assay text read “15 mins” for “180 mins”; how it was run: as §2
T2 sequence (P04799 whole entry): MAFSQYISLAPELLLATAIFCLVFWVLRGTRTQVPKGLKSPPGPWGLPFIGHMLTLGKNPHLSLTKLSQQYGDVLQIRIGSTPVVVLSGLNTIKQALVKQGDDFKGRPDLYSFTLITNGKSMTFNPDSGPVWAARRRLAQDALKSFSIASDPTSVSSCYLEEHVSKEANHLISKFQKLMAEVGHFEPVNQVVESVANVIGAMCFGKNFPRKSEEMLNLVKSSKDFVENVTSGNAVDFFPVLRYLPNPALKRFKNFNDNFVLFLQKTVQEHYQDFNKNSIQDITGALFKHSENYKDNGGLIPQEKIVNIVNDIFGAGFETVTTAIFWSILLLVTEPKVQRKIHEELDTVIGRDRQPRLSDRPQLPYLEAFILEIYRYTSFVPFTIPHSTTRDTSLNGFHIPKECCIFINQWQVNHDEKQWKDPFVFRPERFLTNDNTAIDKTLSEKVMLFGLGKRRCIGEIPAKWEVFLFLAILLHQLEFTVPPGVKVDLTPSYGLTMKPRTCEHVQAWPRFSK

[10] = system: Liver microsome; assay: Prodrug conversion in rat liver microsomes assessed as depletion of compound at 10 uM after 180 mins incubation by HPLC-UV chromatography; assay type: ADME; settings: 3 h; how it was run: as §3

Drug metabolism [1]: metabolite_detected | Km [2]: 11 µM | Drug metabolism [4]: metabolite_detected | metabolised at 4 h, 10 µM [5]: 50% | Drug metabolism [6]: metabolite_detected | fold change (FC) [7]: 13 | Retention_time [8]: 18.5 min | Drug metabolism [9]: metabolite_detected | Drug metabolism [10]: 43%
SMILES: CO/N=C(\N)c1ccc(-c2ccc(-c3ccc(/C(N)=N/OC)cn3)o2)nc1.Cl
Activity [3]: 100%

Source: ChEMBL document CHEMBL3525966, “Compartmental and enzyme kinetic modeling to elucidate the biotransformation pathway of a centrally acting antitrypanosomal prodrug” (Drug Metab Dispos, 2013)
